Data reported in paper PMC4857052 (Molecular pharmacology, 2012).
“Also recorded” adds a separate entry of the source.

Assays:
TbU1 = details: procyclic forms (PCF), NE = no effect on uptake at concentration indicated, ref De Koning and Jarvis (1998), Papageorgiou et al. (2005), Gudin et al. (2006), cited from earlier work; for Ki: read-out: Ki, U1
[1] = system: T. b. brucei bloodstream forms strain 427 WT; experiment: Alamar blue drug sensitivity assay, wild-type; format: cell-based, Trypanosoma brucei brucei; details: for effect on bloodstream trypanosomes (in words): Alamar blue viability assay; for EC50: Trypanosoma brucei, read-out: EC50, WT, Mean, Alamar blue assay, wild-type sensitive control strain
Procedure, shortened: (§1)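 Bloodstream-form T. b. brucei s427 grown in HMI-9 with 10% FBS at 37°C under 5% CO2. Resistant lines were made by months of stepwise-increasing exposure to the analog, then cloned by limiting dilution. Viability was read by resazurin (Alamar blue) reduction. Thymidine rescue was tested by adding 100 μM thymidine.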

5F-2′dURes T. b. brucei = experiment: Alamar blue drug sensitivity assay, 5F-2′dURes; format: cell-based, Trypanosoma brucei brucei; details: for EC50: Trypanosoma brucei, read-out: EC50, 5F-2′dURes, Mean; for RF, 5F-2′dURes: resistance factor: IC50(resistant clone)/IC50(WT)
Procedure, shortened: as §1

5FOARes T. b. brucei = experiment: Alamar blue drug sensitivity assay, 5FOARes; format: cell-based, Trypanosoma brucei brucei; details: for EC50: Trypanosoma brucei, read-out: EC50, 5FOARes, Mean; for RF, 5FOARes: resistance factor: IC50(resistant clone)/IC50(WT)
Procedure, shortened: as §1

5FURes T. b. brucei = experiment: Alamar blue drug sensitivity assay, 5FURes; format: cell-based, Trypanosoma brucei brucei; details: for EC50: Trypanosoma brucei, read-out: EC50, 5FURes, Mean; for RF, 5FURes: resistance factor: IC50(resistant clone)/IC50(WT)
Procedure, shortened: as §1

**Q.** With `Cn1ccc(=O)[nH]c1=O` [1-Methyluracil] as the molecule, how does the “Ki, U1” value (TbU1) read?
**A.** NE, 10000

**Q.** With `Sc1ncccn1` [2-Mercaptopyrimidine] as the molecule, how does the “Ki, U1” value (TbU1) read?
**A.** NE, 500

**Q.** With `O=c1nccc[nH]1` [2-Pyrimidone] as the molecule, how does the Ki (TbU1) read?
**A.** 5400 ± 1300 µM

**Q.** For `O=c1cc[nH]c(=S)[nH]1` [2-Thiouracil], which Ki (TbU1) is on record?
**A.** 640 ± 110 µM

**Q.** For `O=c1ccn([C@@H]2O[C@H](CO)[C@@H](O)[C@H]2O)c(=S)[nH]1` [2-thiouridine], which “effect on bloodstream trypanosomes (in words)” value (shortened to “effect”) [1] is on record?
**A.** no effect up to at least 1 mM

**Q.** Which “effect” value [1] does the source give for `O=c1ccn([C@H]2CC[C@@H](CO)O2)c(=O)[nH]1` [2’,3′-dideoxyuridine, 2′,3′-dideoxyuridine] here?
**A.** no effect up to at least 1 mM

**Q.** With `O=C1C=CNC(=O)C1` [3-Deazauracil] as the molecule, how does the Ki (TbU1) read?
**A.** > 2500 µM

**Q.** For `Cn1c(=O)cc[nH]c1=O` [3-Methyluracil], which Ki (TbU1) is on record?
**A.** 1620 ± 350 µM

**Q.** Which “effect” value [1] does the source give for `Cc1cn([C@H]2CC[C@@H](CO)O2)c(=O)[nH]c1=O` [3′-deoxythymidine] here?
**A.** no effect up to at least 1 mM

**Q.** Which “effect” value [1] does the source give for `O=c1ccn([C@@H]2O[C@H](CO)C[C@H]2O)c(=O)[nH]1` [3′-deoxyuridine] here?
**A.** no effect up to at least 1 mM

**Q.** With `O=c1ccnc[nH]1` [4(3H)Pyrimidone] as the molecule, how does the Ki (TbU1) read?
**A.** 1670 ± 180 µM

**Q.** Which Ki (TbU1) does the source give for `O=c1[nH]ccc(=S)[nH]1` [4-Thiouracil] here?
**A.** 22 ± 7 µM

**Q.** With `O=c1[nH]c(=S)ccn1[C@@H]1O[C@H](CO)[C@@H](O)[C@H]1O` [4-thiouridine] as the molecule, how does the “effect” value [1] read?
**A.** no effect up to at least 1 mM

**Q.** Which Ki (TbU1) does the source give for `O=C1CCNC(=O)N1` [5,6-Dihydrouracil] here?
**A.** 830 ± 200 µM

**Q.** With `O=c1[nH]cc(Cl)c(=O)[nH]1` [5-Chlorouracil] as the molecule, how does the Ki (TbU1) read?
**A.** 900 ± 140 µM

**Q.** Which results are given for `O=C(O)c1[nH]c(=O)[nH]c(=O)c1F` [5-Fluoroorotic acid, 5-fluoroorotic acid]?
**A.** EC50 (5F-2′dURes T. b. brucei): 13.3 µM; RF, 5F-2′dURes (5F-2′dURes T. b. brucei): 0.94; EC50 (5FOARes T. b. brucei): 1180 µM; RF, 5FOARes (5FOARes T. b. brucei): 83; EC50 [1]: 14.1 µM; EC50 (5FURes T. b. brucei): 98 µM; RF, 5FURes (5FURes T. b. brucei): 6.9

**Q.** Which “Ki, U1” value (TbU1) does the source give for `O=c1[nH]cc([N+](=O)[O-])c(=O)[nH]1` [5-Nitrouracil] here?
**A.** NE, 1000

**Q.** Which “effect” value [1] does the source give for `C[C@H]1O[C@@H](n2cc(F)c(=O)[nH]c2=O)[C@H](O)[C@@H]1O` [5-fluoro-5′deoxyuridine] here?
**A.** no effect up to at least 1 mM

**Q.** Which “effect” value [1] does the source give for `Nc1nc(=O)n([C@@H]2O[C@H](CO)[C@@H](O)[C@H]2O)cc1F` [5-fluorocytidine] here?
**A.** no effect up to at least 1 mM

**Q.** With `Nc1nc(=O)[nH]cc1F` [5-fluorocytosine] as the molecule, how does the “effect” value [1] read?
**A.** no effect up to at least 1 mM

**Q.** For `O=c1[nH]c(=O)n([C@@H]2O[C@H](CO)[C@@H](O)[C@H]2O)cc1F` [5-fluorouridine], which “effect” value [1] is on record?
**A.** no effect up to at least 1 mM; also recorded: no effect on trypanosome growth

**Q.** What does the source list for `O=c1[nH]c(=O)n([C@H]2C[C@H](O)[C@@H](CO)O2)cc1Cl` [5Cl-2’-dUrd, 5-chloro-2′-deoxyuridine]?
**A.** EC50 (5F-2′dURes T. b. brucei): 22 µM; RF, 5F-2′dURes (5F-2′dURes T. b. brucei): 0.4; EC50 (5FOARes T. b. brucei): 91 µM; RF, 5FOARes (5FOARes T. b. brucei): 1.7; EC50 [1]: 54 µM; fold more sensitive than wild-type (5FURes T. b. brucei; 5-FURes): 15 fold; EC50 (5FURes T. b. brucei): 3.7 µM; RF, 5FURes (5FURes T. b. brucei): 0.07

**Q.** With `C[C@H]1O[C@@H](n2ccc(=O)[nH]c2=O)[C@H](O)[C@@H]1O` [5′-deoxyuridine] as the molecule, how does the “effect” value [1] read?
**A.** no effect up to at least 1 mM

**Q.** Which Ki (TbU1) does the source give for `Cc1cc(=O)[nH]c(=O)[nH]1` [6-Methyluracil] here?
**A.** > 2500 µM

**Q.** With `Nc1ncnc2[nH]cnc12` [Adenine] as the molecule, how does the “Ki, U1” value (TbU1) read?
**A.** NE, 1000

**Q.** For `Nc1ncnc2c1ncn2[C@@H]1O[C@H](CO)[C@@H](O)[C@H]1O` [Adenosine], which “Ki, U1” value (TbU1) is on record?
**A.** NE, 1000

**Q.** For `Nc1nc2nc[nH]c2c(=O)[nH]1` [Guanine], which Ki (TbU1) is on record?
**A.** > 25 µM

**Q.** With `Nc1nc2c(ncn2[C@@H]2O[C@H](CO)[C@@H](O)[C@H]2O)c(=O)[nH]1` [Guanosine] as the molecule, how does the “Ki, U1” value (TbU1) read?
**A.** NE, 1000

**Q.** For `O=c1[nH]c(=O)c2[nH]c(=O)[nH]c2[nH]1` [Uric acid], which “Ki, U1” value (TbU1) is on record?
**A.** NE, 1000
